Reference: ChEMBL document CHEMBL4402581, “Monohydrazone Based G-Quadruplex Selective Ligands Induce DNA Damage and Genome Instability in Human Cancer Cells” (J Med Chem, 2020)
Activity calls are given as the source filed them. The rule behind the calls is not given here.

Experiments:
[1] = tested on: Quadruplex DNA; assay: Stabilization of c-Kit1 G4 quadruplex DNA assessed as change in melting temperature at 10 mol.equiv by circular dichroism melting assay; assay type: nucleic-acid assay
How it was run: (§1)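 CD melting from 20 to 100 °C at 1 °C/min, monitored at 264 nm (c-Kit1, c-Kit2, c-Myc, Tel23-p), 287 nm (Tel23-h) or 280 nm (hairpin). Ligand was at 10 mol equiv with folded DNA (15 μM G4, 30 μM hairpin). ΔTm is Tm with ligand minus Tm without, from curve fits, averaged over triplicates.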

[2] = tested on: Quadruplex DNA; assay: Stabilization of c-Kit2 G4 quadruplex DNA assessed as change in melting temperature at 10 mol.equiv by circular dichroism melting assay; assay type: nucleic-acid assay; how it was run: as §1
[3] = tested on: Quadruplex DNA; assay: Stabilization of c-Myc G4 quadruplex DNA assessed as change in melting temperature at 10 mol.equiv by circular dichroism melting assay; assay type: nucleic-acid assay; how it was run: as §1
[4] = tested on: Quadruplex DNA; assay: Stabilization of parallel Tel23 G4 quadruplex DNA assessed as change in melting temperature at 10 mol.equiv by circular dichroism melting assay; assay type: nucleic-acid assay; how it was run: as §1
[5] = tested on: Quadruplex DNA; assay: Stabilization of human Tel23 G4 quadruplex DNA assessed as change in melting temperature at 10 mol.equiv by circular dichroism melting assay; assay type: nucleic-acid assay; how it was run: as §1
[6] = Stabilization of hairpin-duplex DNA assessed as change in melting temperature at 10 mol.equiv by circular dichroism melting assay; how it was run: as §1
[7] = tested on: Quadruplex DNA; assay: Effect on c-Kit1 G4 quadruplex DNA architecture at 10 mol.equiv by circular dichroism spectral analysis; assay type: nucleic-acid assay
How it was run: (§2)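 CD spectra of 15 μM G4s or 30 μM hairpin in 20 mM K phosphate pH 7.0 with 5 mM KCl, after annealing. Recorded at 20 °C over 230–360 nm, three scans averaged, buffer baseline subtracted. Ligand was added at 10 mol equiv to the folded DNA from a 10 mM DMSO stock.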

[8] = tested on: Quadruplex DNA; assay: Effect on c-Kit2 G4 quadruplex DNA architecture at 10 mol.equiv by circular dichroism spectral analysis; assay type: nucleic-acid assay; how it was run: as §2
[9] = tested on: Quadruplex DNA; assay: Effect on c-Myc G4 quadruplex DNA architecture at 10 mol.equiv by circular dichroism spectral analysis; assay type: nucleic-acid assay; how it was run: as §2
[10] = tested on: Quadruplex DNA; assay: Effect on parallel Tel23 G4 quadruplex DNA architecture at 10 mol.equiv by circular dichroism spectral analysis; assay type: nucleic-acid assay; how it was run: as §2
[11] = tested on: Quadruplex DNA; assay: Effect on human Tel23 G4 quadruplex DNA architecture at 10 mol.equiv by circular dichroism spectral analysis; assay type: nucleic-acid assay; how it was run: as §2
[12] = Effect on hairpin-duplex DNA architecture at 10 mol.equiv by circular dichroism spectral analysis; how it was run: as §2
[13] = tested on: Quadruplex DNA; assay: Stabilization of G4 quadruplex DNA in human U2OS cells assessed as increase in number of G4 foci at 10 uM incubated for 24 hrs by immunofluorescence microscopy; assay type: cell-based
[14] = tested on: Quadruplex DNA; assay: Stabilization of G4 quadruplex DNA in human U2OS cells assessed as colocalization of TRF2/[…] foci at 10 uM incubated for 24 hrs by immunofluorescence microscopy (reference value: 18.4 +/- 2.81%); assay type: cell-based
[15] = tested on: Quadruplex DNA; assay: Stabilization of G4 quadruplex DNA in human U2OS cells assessed as TRF2 foci per cell at 10 uM incubated for 24 hrs by immunofluorescence microscopy (reference value: 15.8 +/- 2.6%); assay type: cell-based
[16] = tested on: U2OS; assay: Cytotoxicity against human U2OS cells assessed as reduction in cell viability incubated for 1 hr followed by 48 hrs of recovery in drug free medium by MTT assay; assay type: functional, cell-based
How it was run: (§3)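 Cells grown in DMEM with 10% FBS and 1% glutamine at 37 °C, 5% CO2, and seeded 25 × 10^4 per well. Treatment began 24 h after seeding and lasted 1 or 24 h, followed by 48 h in drug-free medium. MTT was added for 1 h at 37 °C, then DMSO solubilization and absorbance at 595 nm. IC50 came from linear regression; two independent experiments, each in triplicate.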

[17] = tested on: U2OS; assay: Cytotoxicity against human U2OS cells assessed as reduction in cell viability incubated for 24 hrs followed by 48 hrs of recovery in drug-free medium by MTT assay; assay type: functional, cell-based; how it was run: as §3
[18] = tested on: HeLa; assay: Cytotoxicity against human HeLa cells assessed as reduction in cell viability incubated for 1 hr followed by 48 hrs of recovery in drug free medium by MTT assay; assay type: functional, cell-based; how it was run: as §3
[19] = tested on: HeLa; assay: Cytotoxicity against human HeLa cells assessed as reduction in cell viability incubated for 24 hrs followed by 48 hrs of recovery in drug free medium by MTT assay; assay type: functional, cell-based; how it was run: as §3
[20] = tested on: U2OS; assay: Induction of DNA:RNA hybrid formation in human U2OS cells assessed as increase in R loop formation at 10 uM incubated for 30 mins by S9.6 immunofluorescence microscopy; assay type: functional, cell-based
How it was run: (§4)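 U2OS cells were treated at 10 μM for 5–60 min, 24 h after seeding, then fixed in cold methanol and permeabilized with acetone. Stained with S9.6 antibody and anti-nucleolin. The nucleolar signal was subtracted from total nuclear S9.6 fluorescence, and values were normalized to the untreated mean; two biological replicates.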

[21] = tested on: U2OS; assay: Induction of DNA:RNA hybrid formation in human U2OS cells assessed as increase in R loop formation at 10 uM incubated for 60 mins by S9.6 immunofluorescence microscopy; assay type: functional, cell-based; how it was run: as §4
[22] = tested on: U2OS; assay: Induction of DNA damage in human U2OS cells assessed as increase in gammaH2AX phosphorylation at S139 at 10 uM incubated for 4 hrs by immunofluorescence microscopy; assay type: functional, cell-based
How it was run: (§5)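 U2OS cells were treated with 10 μM for 4 h, pre-extracted 3 min with CSK buffer containing 0.5% Triton X-100, and fixed in 2% paraformaldehyde. Co-stained 1 h for 53BP1 and γH2AX, with DAPI counterstain. Foci were counted per nucleus and normalized to the untreated mean, across three biological replicates.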

[23] = tested on: U2OS; assay: Induction of DNA damage in human U2OS cells assessed as increase in phosphorylated 53BPI foci colocalization with gammaH2AX foci at 10 uM incubated for 4 hrs by immunofluorescence microscopy; assay type: functional, cell-based; how it was run: as §5
[24] = tested on: U2OS; assay: Induction of genome instability in human U2OS cells assessed as increase in micronuclei formation at 10 uM incubated for 24 hrs by immunofluorescence microscopy; assay type: functional, cell-based
How it was run: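 U2OS cells were treated for 24 h, fixed in 4% paraformaldehyde, permeabilized with 0.5% Triton X-100, and stained with DAPI. Micronuclei were counted per 100 cells.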

Row | Structure (SMILES) | Activity [1] | Activity [2] | Activity [3] | Activity [4] | Activity [5] | ΔTm [6] | Activity [7] | Activity [8] | Activity [9] | Activity [10] | Activity [11] | Activity [12] | other results
1 | O=C1Nc2ccc(Cl)cc2/C1=C\c1cccc(/C=N/NC2=NCCN2)c1 | Active | Active | Active | Active | Active | > 2 °C | inactive | inactive | inactive | inactive | inactive | inactive | 
2 | COc1cc2c(/C=N/NC(=N)N)c[nH]c2cc1C | Active | Active | Active | Active | Active | > 2 °C | inactive | inactive | inactive | inactive | inactive | inactive | 
3 | Nc1ccn2c(/C=N/NC3=NCCN3)c(-c3ccccc3)nc2n1 | Active | Active | Active | Active | Active | > 2 °C | inactive | inactive | inactive | inactive | inactive | inactive | 
4 | N=C(N)N/N=C/c1cccc(/C=C2/C(=O)Nc3ccc(Cl)cc32)c1 | Active | Active | Active | Active | Active | > 2 °C | inactive | inactive | inactive | inactive | inactive | inactive | 
5 | COc1cc2c(/C=N/NC(=N)N)c(Cl)n(C)c2cc1C | Active | Active | Active | Active | Active | > 2 °C | inactive | inactive | inactive | inactive | inactive | inactive | 
6 | CN(C)c1ccc(Nc2c3ccc(NC(=O)CCN4CCCC4)cc3nc3cc(NC(=O)CCN4CCCC4)ccc23)cc1 |  |  |  |  |  |  |  |  |  |  |  |  | Activity [13]: Active; Activity [14]: 15.2%; Activity [15]: 19.1%
7 | Cc1cc2c(cc1O)/C(=C\c1cccc(/C=N/NC3=NCCN3)c1)C(=O)N2 | Active | Active | Active | Active | Active |  | inactive | inactive | inactive | inactive | inactive | inactive | Activity [6]: Active
8 | Cc1cc2c(cc1O)/C(=C\c1cccc(/C=N/NC(=N)N)c1)C(=O)N2 | Active | Active | Active | Active | Active | > 2 °C | inactive | inactive | inactive | inactive | inactive | inactive | 
9 | O=C1Nc2c(ccc3ccccc23)/C1=C\c1cccc(/C=N/NC2=NCCN2)c1 | Active | Active | Active | Active | Active | > 2 °C | inactive | inactive | inactive | inactive | inactive | inactive | 
10 | COc1cc2c(/C=N/NC(=N)N)c(Cl)[nH]c2cc1C | Active | Active | Active | Active | Active | > 2 °C | inactive | inactive | inactive | inactive | inactive | inactive | 

More lines, main results first:

Row | Activity [1] | Activity [2] | Activity [3] | Activity [4] | Activity [5] | ΔTm [6] | Activity [7] | Activity [8] | Activity [9] | Activity [10] | Activity [11] | Activity [12] | Structure (SMILES) | other results
11 | Active | Active | Active | Active | Active | > 2 °C | inactive | inactive | inactive | inactive | inactive | inactive | N=C(N)N/N=C/c1cccc(/C=C2/C(=O)Nc3c2ccc2ccccc32)c1 | 
12 | Active | Active | Active | Active | Active |  | inactive | inactive | inactive | inactive | inactive | inactive | N=C(N)N/N=C/c1cn(C/C=C/c2ccccc2)c2ccccc12 | Activity [6]: Active
13 | Active | Active | Active | Active | Active |  | inactive | inactive | inactive | inactive | inactive | inactive | N=C(N)N/N=C/c1c(Cl)n(C/C=C/c2ccccc2)c2ccccc12 | Activity [6]: Active
14 | inactive | inactive | inactive | inactive | inactive |  | inactive | inactive | inactive | inactive | inactive | inactive | N=C(N)N/N=C/c1c(-c2ccccc2)nc2nc(N)ccn12 | Activity [6]: inactive; IC50 [16]: > 100 µM; IC50 [17]: > 50 µM; IC50 [18]: > 100 µM; IC50 [19]: > 50 µM; Activity [13]: inactive; Activity [14]: 10.1%; Activity [15]: 15.3%; Activity [20]: Active; Activity [21]: Active; Activity [22]: Active; Activity [23]: Active; Activity [24]: Active
15 | Active | Active | Active | Active | Active | > 2 °C | inactive | inactive | inactive | inactive | inactive | inactive | N=C(N)N/N=C/c1cn(Cc2ccccc2)c2ccccc12 | 
